# High-throughput results (PubChem BioAssay)
# FLuc inhib CS – Photinus pyralis luciferase inhibition counter-screen | ATPLite firefly luciferase biochemical luminescence, 10 min | inhibition, % at 10 µM | 200,000 compounds, 1.5% hits | AID 1006;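 active means inhibition above about 50% when tested at 10 µM, limit read from the data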
# Target sequence (P08659 whole entry, looked up): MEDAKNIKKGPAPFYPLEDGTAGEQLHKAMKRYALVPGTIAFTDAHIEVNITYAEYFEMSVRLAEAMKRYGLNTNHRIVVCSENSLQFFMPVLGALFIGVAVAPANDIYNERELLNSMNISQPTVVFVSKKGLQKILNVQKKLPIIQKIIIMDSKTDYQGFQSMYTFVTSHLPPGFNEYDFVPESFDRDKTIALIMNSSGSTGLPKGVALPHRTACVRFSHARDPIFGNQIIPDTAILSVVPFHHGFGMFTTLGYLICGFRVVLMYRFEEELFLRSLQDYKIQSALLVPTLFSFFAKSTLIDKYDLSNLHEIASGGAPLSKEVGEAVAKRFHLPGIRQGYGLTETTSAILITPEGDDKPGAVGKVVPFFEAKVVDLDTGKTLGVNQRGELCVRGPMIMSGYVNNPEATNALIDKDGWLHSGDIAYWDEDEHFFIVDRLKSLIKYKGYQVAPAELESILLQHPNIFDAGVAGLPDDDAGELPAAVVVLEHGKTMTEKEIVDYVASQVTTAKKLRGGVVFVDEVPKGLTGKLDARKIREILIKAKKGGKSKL
# PPC-1+TRAIL kill – PPC-1 cancer cell killing with TRAIL present | PPC-1 cells + TRAIL, ATPLite viability luminescence | 220,000 compounds, 0.41% hits | AID 1443 | cell killing (% activity), % at 4 µM or 5 µM;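 active means cell killing above 50% in the first pass at 4 µM, then a duplicate retest at 5 µM averaging 50% or more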;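 further: plate controls were cells with TRAIL plus DMSO for no effect and medium-only wells lacking cells for full effect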
# C8 TRAIL sens – sensitizes caspase-8 expressing cells to TRAIL; inhibition (viability loss, TRAIL sensitization), % at 10 µM; AID 624354; 360,000 compounds, 1% hits; NB7+C8 cells + TRAIL, ATPlite viability luminescence;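 active means compounds causing at least 50% loss of cell viability in the single-dose screen, relative to plate controls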
# HSP90 refold inh – inhibitors of HSP90 luciferase refolding in rabbit reticulocyte lysate. luciferase refolding luminescence, 3 h. inhibition, % at 5.6 µM. AID 1789. 290,000 compounds, 0.91% hits;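 active means inhibition above the screen-wide mean plus 3 SD, computed separately per campaign, cut at about 16% in these data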;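 further: 0% = DMSO wells and 100% = 60 µM geldanamycin wells; inhibitors lower the luminescence because luciferase stays unfolded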
# FLuc stim CS – firefly luciferase counter-screen for stimulation assays | P08659 | AID 1027 | activation factor at 10 µM | 200,000 tested, under 10 active | ATPlite luciferase biochemical, luminescence, 10 min; 0 = ATP-free wells, 1 = DMSO control;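 active means luciferase activation factor, scaled between plate controls, of at least 2 with compound at 10 µM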
#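 Material: luciferase plus luciferin reagent, cell-free. Medium: PBS buffer for ATP. Also added: ATP substrate, dispensed from a 10.24 µM working solution in PBS. Doses: test compounds dosed from 2 mM stocks in 100% DMSO. Incubation: 10 min post-reagent at room temperature. Technique: light output (luminescence). Read-out basis: luminescence gain marking luciferase activators.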
# Active calls of the source: *; · = not tested or not shown. Only some compounds are listed: those with a hit (about 2% of all), similar ones and a draw of the others.
SMILES,FLuc inhib CS,PPC-1+TRAIL kill,C8 TRAIL sens,HSP90 refold inh,FLuc stim CS
O=C(c1ccc(Cl)cc1Cl)N1CCc2ccccc21,·,·,3,2,·
Cc1cccc(NC(=O)CNC(=O)[C@H]2O[C@@H](n3ccc(=O)[nH]c3=O)[C@H](O)[C@@H]2O)c1C,·,·,-32,·,·
CCCCC(=O)Nc1ccccc1CC,·,16,12,3,·
CCN(CC)CCCNc1oc(-c2cccc(Cl)c2)nc1C#N,-2,33,8,2,1
Cc1cc(C(O)c2ncc(-c3ccccc3C)[nH]2)ccc1F (stereo not drawn),·,·,-11,·,·
O=c1oc2ccccc2cc1-c1csc(Nc2nc3c(F)cccc3s2)n1,9,-1,53*,-2,0.9
Nc1nnn(-c2ccccc2)c1-c1ccccc1,·,·,-22,·,·
CSc1ccc(C2NN=C(c3ccccc3)S2)cc1 (stereo not drawn),·,·,84*,·,·
COc1cccc(-c2nn(C)c3sc(C(=O)N4CCOCC4)cc23)c1,-4,26,-6,27*,1
CCN(CC)c1ccc(C2NC(=O)c3ccccc3N2)cc1 (stereo not drawn),·,·,92*,·,·
O=C(NCCc1ccccc1Cl)c1cc(COc2ccc(F)cc2F)on1,·,·,-7,-4,·
CSCCC(NC(=O)OC(C)(C)C)C(=O)Oc1ccc2c(=O)c(-c3ccc4c(c3)OCCO4)coc2c1 (stereo not drawn),26,32,56*,4,0.7
CN(C)c1ccc(NC(=O)COC(=O)CCC(=O)c2ccc(F)cc2)cc1,51*,9,-8,-2,0.5
O=C(Nc1nc2c(F)cc(F)cc2s1)c1ccccn1,66*,35,71*,2,0.3
COc1ccc(C(=O)Nc2ccc([N+](=O)[O-])cn2)c(OC)c1,45,17,53*,0,0.5
COc1ccc(C=NNC(=S)NN=Cc2ccc(OC)c(OC)c2)cc1OC,·,·,12,·,·
CCOC(=O)c1cc2c(=Cc3ccc(N(C)C)cc3)c3ccccc3n2[n+]1C,·,·,53*,·,·
Cc1cccc(NC(=O)[C@H](Cc2ccccc2)NC(=O)[C@@H]2Cc3ccccc3CN2)c1,·,·,-3,-7,·
Cc1ccc(S(=O)(=O)NC(=O)NC2=NC(C)(C)N(c3ccc(Cl)c(Cl)c3)C(N)=N2)cc1,·,·,82*,·,·
COc1ccc(-c2[nH]ncc2CN2CCC(N3CCSCC3)CC2)cc1F,0,·,-6,-5,1
COc1cccc(/C=C/C(=O)N2CCN(S(=O)(=O)c3ccccc3)CC2)c1OC,·,15,1,-2,·
O=C(O)CSc1nnc(-c2ccc3c(c2)OCO3)o1,7,-24,-12,3,0.9
CC(=O)Nc1cccc(-c2ccnc3c2CC(C(=O)NCc2ccc(N4CCN(C)CC4)cc2)O3)c1 (stereo not drawn),·,·,2,·,·
COc1ccc(C(=O)CN2C(=O)c3ccccc3S2(=O)=O)cc1,·,38,65*,12,·
CC(=O)OC[C@]12CC[C@H]3[C@@](C)(CC[C@H]4C(C)(C)CCC[C@]34C)[C@@H]1CC(C1=CC(=O)OC1O)O2 (stereo partly drawn),·,·,84*,·,·
SMILES,FLuc inhib CS,PPC-1+TRAIL kill,C8 TRAIL sens,HSP90 refold inh,FLuc stim CS
COc1cccc(-n2c(SCC(=O)N3CCc4ccccc43)nnc2-c2c[nH]c3ccccc23)c1,-3,6,59*,5,1
Cc1cccn2cc(-c3ccc(S(=O)(=O)N4CCCCC4)cc3)nc12,-5,·,-6,0,1
O=C1NC(c2ccc3c(c2)OCO3)Nc2ccccc21 (stereo not drawn),-6,71*,26,-1,1.1
Cn1cc([N+](=O)[O-])c(C(=O)Nc2ccc(C3CCCCC3)cc2)n1,14,46,61*,0,0.9
Cc1ccc(C)c(S(=O)(=O)/N=C2\C=C(NS(=O)(=O)c3ccccc3)C(=O)c3ccccc32)c1,·,·,4,0,·
CCOC(=O)CSc1ccc(-c2nc3cc(C)c(C)cc3[nH]2)cn1,64*,37,47,2,0.4
CC(C)(C)n1ncc2c(=O)n(CC(=O)NCc3ccco3)cnc21,4,21,-1,4,1
CCOC(=O)CSc1ccc(-c2nc3ccccc3[nH]2)cn1,22,15,17,7,0.8
C#CCSc1nnc(-c2ccc(OC)cc2)o1,37,19,92*,3,0.6
Cc1c(Cl)cccc1-c1ccc(/C=N/n2cnnc2)o1,-7,-18,-15,1,1.1
CN(C)c1ccc(N=Nc2ccccc2C(=O)OCC(=O)NCC2CCCCC2)cc1,48,18,22,6,0.5
CCc1nnc(NC(=O)c2nc(S(=O)(=O)Cc3cccc(C)c3)ncc2Cl)s1,·,·,98*,4,·
CCN1CCN(CCCN(Cc2cccs2)C(=S)Nc2ccccc2C)CC1,-9,14,-22,4,1.1
N#C/C(=C/c1ccc(-c2cc(C(=O)O)cc(C(=O)O)c2)o1)c1nc2ccccc2s1,32,0,·,2,0.7
O=C(CC(=O)c1ccccc1)Nc1cccnc1,2,0,-2,-3,1
CC(=O)Nc1ccc2c(c1)ncn2-c1ccc(C)cc1,53*,15,5,6,0.5
COc1ccc(CN2CCN(Cc3ccccc3F)CC2)cc1OC,·,·,10,1,·
c1ccc(CSc2ccc(-c3ccccn3)nn2)cc1,58*,16,42,6,0.4
COc1ccc(N/C=C(\[N+](=O)[O-])S(=O)(=O)c2ccccc2)cc1,·,·,-19,-1,·
O=C(CCS(=O)(=O)c1ccc(Cl)cc1)NC1CCCC1,·,·,-9,·,·
O=c1nc(Nc2ccccc2)oc2ccccc12,·,13,1,-1,·
Cc1cc(C(=O)Nc2cccc(-c3ccc(N4CCOCC4)nn3)c2)ccc1[N+](=O)[O-],·,·,51*,·,·
O=C(OCC(=O)N1CCCC1=O)c1ccc(O)cc1O,·,·,8,·,·
CC(C)c1ccc(OCc2cccc(C(=O)N/N=C/c3cccnc3)c2)cc1,42,64*,53*,11,0.6
Cc1ccc(-n2nnnc2-c2nc3ccccc3s2)cc1,1,14,2,0,1
SMILES,FLuc inhib CS,PPC-1+TRAIL kill,C8 TRAIL sens,HSP90 refold inh,FLuc stim CS
CC1(C)N=C(N)N=C(N)N1c1ccc(OCC(=O)N2CCOCC2)c(Cl)c1,·,·,83*,·,·
CC1(C(=O)NCc2cccc3ccccc23)CCN1Cc1ccccc1OC(F)F (stereo not drawn),·,·,14,·,·
Cc1ccc(-c2noc(-c3ccccc3Br)n2)cc1,67*,36,51*,-5,0.3
COc1ccc(-c2nnc(SCC(=O)c3[nH]c(C)c(C(C)=O)c3C)o2)cc1,-4,10,48*,3,1
CC(C)(C)OC(=O)NCc1ccc(NC(=O)c2nc[nH]c2C(=O)NCCCNC(=O)c2[nH]cnc2C(=O)Nc2ccc(CNC(=O)OC(C)(C)C)cc2)cc1,·,·,83*,·,·
CCCCn1c(NC(=O)c2ccccc2)c(C#N)c2nc3ccccc3nc21,-6,6,5,49*,1.1
Cc1c(/C=N\NC(=O)C2COc3ccccc3O2)c2ccccc2n1C (stereo not drawn),-1,8,9,5,1
CCOC(=O)C1=C(COC(=O)/C=C/c2ccc(SC)cc2)NC(=O)NC1C (stereo not drawn),·,·,23,·,·
Cc1ccc(NC(=O)CCC(=O)c2cccs2)nc1,·,·,17,·,·
CC(C)c1ccc(C(=O)N2CCCCC2c2cc(C(=O)NCc3cccnc3)no2)cc1 (stereo not drawn),·,·,-3,·,·
COc1cc(/C=C/C(=O)O)cc(S(=O)(=O)N(CC(C)C)CC(C)C)c1OC,-3,5,-2,-3,1
